Tests used:
[1] = system: L1210; experiment: The compound was tested in vitro for growth of inhibitory activity against lymphoid leukemia L1210 cells; assay type: functional, cell-based, Mus musculus
Outline: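 Cultured L1210 lymphoid leukemia cells exposed to agent for 48 h; proliferation measured against untreated control growth. IC50 is the nanomolar concentration holding growth to 50% of control; some values averaged from two determinations.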

[2] = system: P388; experiment: Increase in the life span of mice implanted with lymphocytic leukemia P388 at the highest nontoxic dose of 12 mg/Kg given to the compound intraperitoneally; assay type: functional; conditions: Mus musculus, P388, ip
[3] = system: P388; experiment: Increase in the life span of mice implanted with lymphocytic leukemia P388 at the highest nontoxic dose of 200 mg/Kg given to the compound intraperitoneally; assay type: functional; conditions: Mus musculus, P388, ip
[4] = system: L1210; experiment: Mitotic index (fraction of cells in mitosis divided by total cells ) for cultured lymphoid leukemia L1210 cells; assay type: functional, Mus musculus
Outline: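 Cultured L1210 lymphoid leukemia cells exposed to agent for 12 h; mitotic index scored as fraction of cells in mitosis over total cells. Value is the nanomolar concentration giving a mitotic index of 0.5 (MI0.5).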

[5] = system: P388; experiment: Increase in the life span of mice implanted with lymphocytic leukemia P388 at the highest nontoxic dose of 1 mg/Kg given to the compound intraperitoneally; assay type: functional; conditions: Mus musculus, P388, ip
[6] = system: P388; experiment: Increase in the life span of mice implanted with lymphocytic leukemia P388 at the highest nontoxic dose of 1.5 mg/kg given to the compound intraperitoneally; assay type: functional; conditions: Mus musculus, P388, ip, route intraperitoneal
[7] = system: P388; experiment: Increase in the life span of mice implanted with lymphocytic leukemia P388 at the highest nontoxic dose of 25 mg/Kg given to the compound intraperitoneally; assay type: functional; conditions: Mus musculus, P388, ip
[8] = system: P388; experiment: Increase in the life span of mice implanted with lymphocytic leukemia P388 at the highest nontoxic dose of 50 mg/Kg given to the compound intraperitoneally; assay type: functional; conditions: Mus musculus, P388, ip
[9] = system: P388; experiment: Increase in the life span of mice implanted with lymphocytic leukemia P388 at the highest nontoxic dose of 2 mg/Kg given to the compound intraperitoneally; assay type: functional; conditions: Mus musculus, P388, ip
[10] = system: P388; experiment: Increase in the life span of mice implanted with lymphocytic leukemia P388 at the highest nontoxic dose of 0.5 mg/Kg given to the compound intraperitoneally; assay type: functional; conditions: Mus musculus, P388, ip
[11] = system: P388; experiment: Increase in the life span of mice implanted with lymphocytic leukemia P388 at the highest nontoxic dose of 200 mg/Kg given to the compound intraperitoneally on day 1; assay type: functional; conditions: Mus musculus, P388, ip, 24 h

SMILES	IC50 ([1]; Mus musculus, L1210)	MI0.5 [4]	further results
CNC(=O)Nc1cc2c(c(N)n1)N=C(c1ccccc1)C(C)N2 (stereo not given)	20 nM		ILS at 12 mg/kg [2]: 0%
CCOC(=O)Nc1nc(NC(=O)OCC)c2c(c1N)NC(C)C(c1ccccc1)=N2 (stereo not given)	> 300 nM		ILS at 200 mg/kg [3]: 0%
COc1cc2c(c(OC)c1OC)-c1ccc(OC)c(=O)cc1[C@@H](NC(C)=O)CC2 [COLCHICINE]	6.4 nM	21 nM	
COC(=O)Nc1cc2c(c(N)n1)N=C(c1ccccc1)C(C)N2 (stereo not given)	0.54 nM	0.8 nM	ILS at 1 mg/kg [5]: 88%
CC[C@]1(O)C[C@H]2CN(CCc3c([nH]c4ccccc34)[C@@](C(=O)OC)(c3cc4c(cc3OC)N(C=O)[C@H]3[C@@](O)(C(=O)OC)[C@H](OC(C)=O)[C@]5(CC)C=CCN6CC[C@]43[C@@H]65)C2)C1 [VINCRISTINE]	3.4 nM	11 nM	ILS at 1.5 mg/kg [6]: 122%
CCOC(=O)Nc1cc2c(c(NC(C)=O)n1)N=C(c1ccccc1)CN2	8.6 nM	23 nM	ILS at 25 mg/kg [7]: 49%
Nc1nccc2c1N=C(c1ccccc1)CN2	2800 nM	>10000 nM	ILS at 50 mg/kg [8]: 0%
CCC(C)OC(=O)Nc1cc2c(c(N)n1)N=C(c1ccccc1)C(C)N2 (stereo not given)	1.2 nM		ILS at 12 mg/kg [2]: 60%
CC1Nc2cc(N)nc(N)c2N=C1c1ccccc1 (stereo not given)	500 nM	850 nM	
CC(=O)Nc1cc2c(c(NC(C)=O)n1)N=C(c1ccccc1)C(C)N2C(C)=O (stereo not given)	> 100 nM		
CC1Nc2cc(NC(=O)OCc3ccccc3)nc(N)c2N=C1c1ccccc1 (stereo not given)	63 nM		
CCOC(=O)Nc1cc2c(c(N)n1)N=C(c1ccccc1)C(C)N2.Cl (stereo not given)	0.51 nM	1.5 nM	ILS at 1 mg/kg [5]: 75%
CCOC(=O)Nc1cc2c(c(N)n1)N=C(c1ccccc1)CN2		2.8 nM	ILS at 2 mg/kg [9]: 51%
CCOC(=O)Nc1cc2c(c(N)n1)N=C(c1ccccc1)C(C)N2.O=S(=O)(O)CCO (stereo not given)		0.74 nM	IC50 ([1]; l1210): 0.54 nM; ILS at 0.5 mg/kg [10]: 46%
Nc1nc(NC(=O)OC2CCCCC2)cc2c1N=C(c1ccccc1)CN2	230 nM	260 nM	ILS at 200 mg/kg [11]: 0%
